UCH37 DUB inh: blocks the human deubiquitinase UCH37; Q9Y5K5; purified proteasome/UCH37, Ub-AMC cleavage fluorescence; inhibition, % (no concentration beside the values); hit rate 0.33% among 330,000;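 active means mean inhibition over replicate wells above about 20%, limit read from the data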;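 further: 0% = compound-free wells with enzyme and 100% = wells lacking proteasome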
Target sequence (Q9Y5K5 whole entry, looked up): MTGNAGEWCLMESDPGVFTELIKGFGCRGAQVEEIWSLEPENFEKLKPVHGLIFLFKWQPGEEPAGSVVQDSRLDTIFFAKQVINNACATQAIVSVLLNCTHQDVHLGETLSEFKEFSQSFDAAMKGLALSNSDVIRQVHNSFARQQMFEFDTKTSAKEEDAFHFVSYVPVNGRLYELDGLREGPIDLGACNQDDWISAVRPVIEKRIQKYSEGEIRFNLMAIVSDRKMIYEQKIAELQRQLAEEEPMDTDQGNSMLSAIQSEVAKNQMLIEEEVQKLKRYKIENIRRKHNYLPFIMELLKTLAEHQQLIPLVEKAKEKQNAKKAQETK
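Reagent: Ub-AMC substrate; assay system: Proteasome-associated human UCH37 deubiquitinase; controls: no-proteasome and no-compound wells; read-out: % inhibition of Ub-AMC cleavage fluorescence; timing: 30 min preincubation with enzyme, 25 min cleavage at room temperature; signal: AMC fluorescence from Ub-AMC cleavage, excitation 355 nm, emission 460 nm; buffer or medium: Tris-HCl pH 7.4 plus ovalbumin, ATP-MgCl2, DTT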
UBC9 SUMO inh: blocks human SUMOylation mediated by UBC9. inhibition, % at 35 µM. HTRF SUMOylation assay, SAE1/SAE2 + UBC9, in vitro. hit rate 0.36% among 290,000; in the data active means inhibition above about 50%, passing the limit was not always enough; inconclusive means no clear call, values can overlap the other calls
Target sequence (P63279 whole entry, looked up): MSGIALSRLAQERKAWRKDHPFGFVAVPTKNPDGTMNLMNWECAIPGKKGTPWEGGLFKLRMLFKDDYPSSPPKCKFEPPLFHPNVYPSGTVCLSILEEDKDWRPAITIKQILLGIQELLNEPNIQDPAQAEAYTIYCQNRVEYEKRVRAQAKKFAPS
Neddyl block: cullin neddylation inhibition. P61081+Q13564. AID 651699. inhibition, % at 25 µM. TR-FRET cullin neddylation, biochemical. hit rate 0.58% among 360,000; in the data active means inhibition above about 36%
Fh CTSL1 inh: cathepsin L1 inhibition, PFM18AAP counter-screen; recombinant F. hepatica cathepsin L1, Z-Leu-Arg-MCA fluorescence; inhibition, % at 5.96 µM; hit rate 0.49% among 300,000; AID 1906;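 active means inhibition above the mean of all tested compounds plus 3 SD, set per screening campaign, cut at about 17% in these data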;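 further: 0% = plate median of test compound wells and 100% = 1 µM Z-Phe-Ala-diazomethylketone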
Active calls of the source: *; i = inactive; ? = inconclusive; · = no result shown; ! = not confirmed by another sample. Rows were chosen to be rich in hits. Some 1.4% of all compounds tested hit in one or more screens of this group.

SMILES	UCH37 DUB inh	UBC9 SUMO inh	Neddyl block	Fh CTSL1 inh
O=C(NN=Cc1cc(Br)cs1)C(O)c1ccccc1 (stereo not given)	2.5	·	·	·
Oc1ccc(C2CNCCc3c2cc(O)c(O)c3Cl)cc1 (stereo not given)	2.4	·	49.5*!	1.0
Cc1ccc(N2C(=O)c3cccc4c([N+](=O)[O-])ccc(c34)C2=O)c2cccnc12	-14.8	25.7	·	-2.5
NCC(=NO)c1ccc(Cl)cc1Cl	1.5	·	·	·
CCCC(C(=O)O)N1C(=O)/C(=C/c2cccn2C)SC1=S (stereo not given)	22.5*	22.0	-45.6	9.8
CC(=O)Nc1ccc2nc3c(=O)n(C)c(=O)n(C)c3nc2c1	-100.9	48.6	80.1*	1.3
CC(C)(C)NC(=O)NC(=O)CN1c2cccc3cccc(c23)S1(=O)=O	-40.7	9.2	34.8	2.3
CCN(CC)CCN(Cc1cc2cc3c(cc2[nH]c1=O)OCCO3)C(=S)NCCCOC	-122.1	3.9	46.2*	8.5
Cc1ccc(Cn2c(/C=C/c3ccco3)nc3ccccc32)cc1	-48.0	28.4	44.9*	-0.1
Cc1ccc(NC(=O)NC(=O)N(C(C)C)S(C)(=O)=O)nc1	-77.5	-8.5	52.9*	5.0
N=c1c(C(=O)NCc2ccc(F)cc2)cc2c(=O)n3ccccc3nc2n1Cc1ccco1	·	34.3	51.8*	0.9
Cc1cc(C)c2c(=O)cc(C(F)F)oc2c1	-1.1	11.8	0.2	16.6*
Cc1ccccc1C(=O)N=c1c(C#N)cc2c(=O)n3cccc(C)c3nc2n1Cc1ccco1	-36.3	22.0	·	-0.9
CC(=NNC(=O)c1cccc(Br)c1)c1cccnc1	1.0	·	·	·
CCCC1S/C(=N/N=Cc2cccs2)NC1=O (stereo not given)	8.3	·	·	·
CN(C)Cc1cc(O)c(CN(C)C)cc1O	-1.1	-5.2	39.1*	5.4
Cc1nn(C)c(Oc2ccccc2)c1CCNC(=O)CCl	3.5	0.2	3.9	27.5*
CCCCc1c(C)[nH]c2nc3ccccc3n2c1=O	-21.0	13.7	·	-0.4
FC(F)(F)c1cccc(-c2nnc(-c3ccccc3)c(N3CCOCC3)n2)c1	4.8	-18.5	3.9	17.4*
COc1ccc(-n2c(=S)[nH]c3cc(C(=O)NCc4ccco4)ccc3c2=O)c(OC)c1	2.7	11.5	-3.3	18.6*
COC(=O)C1=NN(c2cccc3ccccc23)C2C(=O)N(c3ccccc3OC)C(=O)C12 (stereo not given)	4.6	13.2	19.1	19.0*
COc1ccc2[nH]c3c(=O)n(CCCC(=O)NC4CCCCC4C)c(=S)[nH]c3c2c1 (stereo not given)	·	58.4*	-7.6	0.8
CCN(CC)C(=O)CSc1nnc([C@@H](N)Cc2ccccc2)o1	1.9	-1.0	0.9	44.2*
C/C(C=NNc1ncc(C)c(=O)[nH]1)=C\c1ccccc1	4.9	·	·	·
Cc1ccc(C=NNC(=S)NCCc2ccccc2)s1	-49.4	·	·	·
SMILES	UCH37 DUB inh	UBC9 SUMO inh	Neddyl block	Fh CTSL1 inh
CCOc1cc(N2CCOCC2)c(OCC)cc1NC(=O)COC(=O)[C@@H]1CCCN1S(=O)(=O)c1ccccc1F	3.7	0.3	2.9	79.7*
CCOC(=O)NN1C(=O)c2ccccc2NC1(C)C	i	33.0	·	2.3
CCn1c(O)c(N=Nc2ccc(Cl)c(C(=O)O)c2)c2ccccc21	20.2*	10.4	-12.4	4.6
CC(C)NC(=O)c1ccc2c(=O)n(Cc3ccco3)c(=S)[nH]c2c1	2.7	5.2	-107.5	-2.1
CNC(=S)N/N=C/c1ccc(-c2cccc(C(=O)O)c2)o1	·	21.7	-1.7	3.3
CC(=O)Nc1cccc(C(C)=NNC(=O)c2ccc(O)cc2)c1	1.7	·	·	·
Oc1ccc(Br)cc1C=NN1CCN(Cc2ccccc2)CC1	7.1	·	·	·
COc1cc(C(=O)COC(=O)C2CCCCC2)cc(OC)c1OC	0.0	·	-5.8	·
Cc1c(C)c2ccc(OCC(=O)NCCN3CCOCC3)c(C)c2oc1=O	-18.9	4.8	47.1*	1.7
O=C1OC(c2ccccc2)=NC12CC2c1ccc(Cl)cc1 (stereo not given)	4.7	-10.8	2.8	20.8*
Cc1nc2c(C#N)cnn2c2c1CCN(Cc1ccccc1)N2C	0.7	14.9	15.9	1.6
CSc1ccccc1C(=O)NCc1ccc(F)cc1	2.9	14.7	4.5	32.0*
CC1CCN(C(=O)c2ccc(CNc3c(N4CCCC4)c(=O)c3=O)cc2)CC1	0.3	8.3	-3.2	17.9*
CN(C)c1ccc(/C=C2/C(=O)N(c3ccc([N+](=O)[O-])cc3)N=C2N2CCOCC2)cc1	·	87.2*	·	·
O=C(O)c1nnn(-c2cc(C(F)(F)F)cc(C(F)(F)F)c2)c1-c1ccccc1	4.0	-3.8	5.0	45.5*
CC(CC(=O)NC1CCCC1)=NNC(=O)Cc1csc(N)n1	4.1	·	·	·
Cc1c(C(=O)NCc2ccccc2)oc2c1C(=O)CCC2	25.2*	10.3	-0.7	-1.1
O=C(O)c1ccc(NC2=C/C(=N/S(=O)(=O)c3ccccc3)c3ccccc3C2=O)cc1	·	?	-67.3	·
CC1CCCCC1NC(=O)COC(=O)CNC(=O)c1cccc(F)c1 (stereo not given)	0.4	12.4	-3.0	22.4*
O=C(Nc1nnc(S(=O)(=O)N2CCCC2)s1)c1ccccc1Br	-0.3	11.8	-42.4	80.6*
Cc1cc(C)nc(/N=c2/ssnc2Cl)c1	·	8.6	·	22.1*
CC(=NNC(=O)c1cccs1)c1cccnc1	3.9	·	·	·
CCOc1ccccc1NC(=O)CN1c2cccc3cccc(c23)S1(=O)=O	-73.8	·	44.3*	·
Cc1cccc(N/C=C/C(=O)c2ccc(Cl)cc2)c1	1.3	17.1	3.7	-5.3
O=C(c1cccs1)N1N=C(c2ccccc2)CC1c1ccccc1O (stereo not given)	-41.4	65.9*	·	-0.3
SMILES	UCH37 DUB inh	UBC9 SUMO inh	Neddyl block	Fh CTSL1 inh
CCOC(=O)C1=C(O)/C(=C/c2ccc(-c3ccccc3C(=O)O)o2)SC1=Nc1ccc(OC)cc1	23.5*	45.7	1.4	·
COc1ccc(N2C(=O)[C@@H]3[C@H](C2=O)[C@H]2c4ccccc4C=CN2[C@@H]3C(=O)Nc2ccccc2)cc1	30.4*	20.7	4.4	-0.2
CC(C)C(C(=O)O)N1C(=O)/C(=C/C=C/c2ccco2)SC1=S (stereo not given)	5.4	75.5*	10.5	8.1
CC(=O)[C@@H]1[C@@H]2C(=O)N(Cc3ccccc3)C(=O)[C@@H]2C2c3ccccc3C=CN21 (stereo not given in full)	58.2*	22.9	-169.4	2.0
CCOC(=O)C1CCCN(C(=O)c2cc3cc(OC)c(OC)cc3[nH]2)C1 (stereo not given)	-29.5	8.4	42.5*	·
CCOc1cc(N2CCOCC2)c(OCC)cc1NC(=O)CSc1n[nH]c(N)n1	0.7	14.4	0.6	21.1*
COc1ccc(C2=C(N)c3ccccc3C2=O)cc1	2.7	-18.3	-70.6	-2.9
NS(=O)(=O)c1ccc(NN=Cc2ccc[nH]2)c([N+](=O)[O-])c1	12.8	·	·	·
Oc1ccc(Br)cc1C=NN1CCN(Cc2cccc3ccccc23)CC1	2.5	·	·	·
COc1ccc2c(c1)c(C(=O)CN1CCOCC1)c(C)n2C	2.0	13.5	7.5	3.9
CN(C)c1ccc(/C=C(/NC(=O)c2ccccc2)C(=O)NN=Cc2ccc([N+](=O)[O-])c(O)c2)cc1	20.2*	·	·	·

Bioassay records deposited in PubChem BioAssay by several laboratories.
